In publication PMC5909815 (Nature chemical biology, 2017):
pIC50: −log10 of the molar value.

Key:
H1155 cells [1] = assay: cell viability, combination of inhibitors with paclitaxel; format: cell-based
[2] = test system: multiple cell lines (H650, H1155, H23); assay: relative cell counts after treatment with selective inhibitors; format: cell-based; settings: 72 h
How it was run: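 Cells were treated 72 h with test inhibitors at 1.5 μM (20 μM for FMK and SL0101), diluted from 10 mM DMSO stocks in complete RPMI. Viable cells were counted in triplicate by trypan blue exclusion on a hemocytometer. Data are biological triplicates each in technical triplicate, reported as median ± SD relative counts.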

EML4-ALK = EML4-ALK (Homo sapiens, UniProt Q9HC35+Q9UM73); assay: c-ceritinib pulldown; format: binding; settings: immobilized compound, cell lysate
ALK = ALK (Homo sapiens, UniProt Q9UM73); assay: in vitro kinase assay; format: biochemical
How it was run: (§1)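 Biochemical kinase IC50s were determined by two contract providers. One used a 10-dose 3-fold serial dilution from 20 μM and the other a 9-dose 3-fold dilution from 20 μM, each in technical duplicate. Reported values are the mean of the combined datasets.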

[3] = test system: ERK phosphorylation in H23 cells; assay: Western blot, ERK phosphorylation; format: cell-based; settings: 3 h
How it was run: (§2)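 H23 cells were treated for 3 h with test compounds: FMK at 20 μM, OSI-906 and PF-573228 at 1.5 μM. Target phosphorylation and downstream signals were read by western blot with HRP-conjugated secondary antibodies; n = 3.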

H650 and H1155 cells = assay: cell viability, combination with paclitaxel; format: cell-based; settings: 72 h
How it was run: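 Cells were plated at 1000 cells/well in 384-well format and dosed 24 h later with test compound alone or with the partner agent, each diluted in culture medium. After 72 h, viability was read by CellTiter-Glo luminescence (n = 3). Dose-response curves were fitted, and combination effects were scored by the Bliss model or by the Chou-Talalay combination index.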

[4] = test system: PDX tumor models with high pFAK1 staining (PDX1, PDX2, PDX3); assay: ex vivo soft-agar 3D clonogenic assay, combination with paclitaxel; format: cell-based; settings: particularly at low drug concentrations
[5] = target: RSK1/2 C-terminal kinase domain (CTKD); assay: cross-competition pulldown with NTKD or CTKD inhibitors; format: binding; settings: H650 lysate ± 20 μM BI-D1870 or FMK
H1155 cells [6] = assay: apoptosis by cleaved caspase 3/7 and PARP1; format: cell-based; settings: for apoptosis, single drug: single drug treatment
FER = FER (Homo sapiens, UniProt P16591); assay: in vitro kinase assay; format: biochemical
[7] = test system: NSCLC cell lines (KRAS-mutant H650, H1155 and H23 cells); assay: phenotypic drug screen, cell viability; format: cell-based; settings: 72 h, 2.5 μM; ALK-negative lines
How it was run: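 Phenotypic screen: 240 compounds were tested across 20 NSCLC cell lines, seeded 1000 cells/well in 384-well plates and treated 24 h later. Compounds were diluted from 10 mM DMSO stocks in complete RPMI to final 0.5 μM and 2.5 μM for 72 h in biological duplicate. Viability was read by CellTiter-Glo luminescence and profiles were grouped by unsupervised hierarchical clustering.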

FAK1 and RSK1/2 = assay: c-ceritinib pulldown competition with free ceritinib; format: binding; settings: 20 μM unmodified ceritinib, H650 cell lysate
[8] = test system: RSK1/2 S380/S386 autophosphorylation in H23 cells; assay: Western blot, RSK1/2 autophosphorylation; format: cell-based; settings: 3 h
How it was run: as §2

[9] = test system: phosphorylation of RPS6 at S235/236; assay: Immunoblot, RPS6 phosphorylation; format: cell-based
[10] = test system: autophosphorylation of FAK1 in H23 cells; assay: Western blot, FAK1 autophosphorylation; format: cell-based; settings: 3 h
How it was run: as §2

[11] = patient plasma; cited from earlier work
H460 cells [12] = assay: clonogenic assay, combination with paclitaxel; format: cell-based; settings: 7 days
[13] = test system: ALK-negative NSCLC cell lines (most sensitive cells); assay: CellTiter-Glo cell viability, dose-response curves; format: cell-based
AMPKα1 = AMPKα1 (Homo sapiens, UniProt Q13131); assay: in vitro kinase assay; format: biochemical
How it was run: as §1

[14] = test system: NRAS-mutant H1299 LCLC cells; assay: cell viability, combination with paclitaxel; format: cell-based
mTOR = mTOR (Homo sapiens, UniProt P42345); assay: in vitro kinase assay; format: biochemical; settings: at 1.5 μM
H460 cells [15] = assay: cell viability, combination with paclitaxel; format: cell-based
ERK1/2 = assay: in vitro kinase assay; format: biochemical; settings: at 1.5 μM
[16] = test system: AKT phosphorylation in H23 cells; assay: Western blot, AKT phosphorylation; format: cell-based; settings: 3 h
How it was run: as §2

NSCLC cells = assay: cell cycle analysis by flow cytometry; format: cell-based
How it was run: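 Cell cycle: after incubation, cells were harvested, fixed in 70% cold ethanol and held at −20°C. They were then washed in PBS and stained with 1 μg/mL DAPI in 0.1% Triton X-100/PBS. DNA content was measured by flow cytometry and cell-cycle phases were modelled from the histograms.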

[17] = test system: phosphorylation of YB1 at S102; assay: Immunoblot, YB1 phosphorylation; format: cell-based; settings: 3 h treatment
How it was run: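 YB1 phosphorylation was read by immunoblot after 3 h treatment: FMK 20 μM, OSI-906 1.5 μM, PF-573228 1.5 μM. Lysis was in NP40/Tris pH 7.5/glycerol/MgCl₂/NaCl buffer with phosphatase and protease inhibitors. Detection used HRP-conjugated anti-rabbit or anti-mouse secondaries.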

Chain of ALK (Q9UM73 19-1620): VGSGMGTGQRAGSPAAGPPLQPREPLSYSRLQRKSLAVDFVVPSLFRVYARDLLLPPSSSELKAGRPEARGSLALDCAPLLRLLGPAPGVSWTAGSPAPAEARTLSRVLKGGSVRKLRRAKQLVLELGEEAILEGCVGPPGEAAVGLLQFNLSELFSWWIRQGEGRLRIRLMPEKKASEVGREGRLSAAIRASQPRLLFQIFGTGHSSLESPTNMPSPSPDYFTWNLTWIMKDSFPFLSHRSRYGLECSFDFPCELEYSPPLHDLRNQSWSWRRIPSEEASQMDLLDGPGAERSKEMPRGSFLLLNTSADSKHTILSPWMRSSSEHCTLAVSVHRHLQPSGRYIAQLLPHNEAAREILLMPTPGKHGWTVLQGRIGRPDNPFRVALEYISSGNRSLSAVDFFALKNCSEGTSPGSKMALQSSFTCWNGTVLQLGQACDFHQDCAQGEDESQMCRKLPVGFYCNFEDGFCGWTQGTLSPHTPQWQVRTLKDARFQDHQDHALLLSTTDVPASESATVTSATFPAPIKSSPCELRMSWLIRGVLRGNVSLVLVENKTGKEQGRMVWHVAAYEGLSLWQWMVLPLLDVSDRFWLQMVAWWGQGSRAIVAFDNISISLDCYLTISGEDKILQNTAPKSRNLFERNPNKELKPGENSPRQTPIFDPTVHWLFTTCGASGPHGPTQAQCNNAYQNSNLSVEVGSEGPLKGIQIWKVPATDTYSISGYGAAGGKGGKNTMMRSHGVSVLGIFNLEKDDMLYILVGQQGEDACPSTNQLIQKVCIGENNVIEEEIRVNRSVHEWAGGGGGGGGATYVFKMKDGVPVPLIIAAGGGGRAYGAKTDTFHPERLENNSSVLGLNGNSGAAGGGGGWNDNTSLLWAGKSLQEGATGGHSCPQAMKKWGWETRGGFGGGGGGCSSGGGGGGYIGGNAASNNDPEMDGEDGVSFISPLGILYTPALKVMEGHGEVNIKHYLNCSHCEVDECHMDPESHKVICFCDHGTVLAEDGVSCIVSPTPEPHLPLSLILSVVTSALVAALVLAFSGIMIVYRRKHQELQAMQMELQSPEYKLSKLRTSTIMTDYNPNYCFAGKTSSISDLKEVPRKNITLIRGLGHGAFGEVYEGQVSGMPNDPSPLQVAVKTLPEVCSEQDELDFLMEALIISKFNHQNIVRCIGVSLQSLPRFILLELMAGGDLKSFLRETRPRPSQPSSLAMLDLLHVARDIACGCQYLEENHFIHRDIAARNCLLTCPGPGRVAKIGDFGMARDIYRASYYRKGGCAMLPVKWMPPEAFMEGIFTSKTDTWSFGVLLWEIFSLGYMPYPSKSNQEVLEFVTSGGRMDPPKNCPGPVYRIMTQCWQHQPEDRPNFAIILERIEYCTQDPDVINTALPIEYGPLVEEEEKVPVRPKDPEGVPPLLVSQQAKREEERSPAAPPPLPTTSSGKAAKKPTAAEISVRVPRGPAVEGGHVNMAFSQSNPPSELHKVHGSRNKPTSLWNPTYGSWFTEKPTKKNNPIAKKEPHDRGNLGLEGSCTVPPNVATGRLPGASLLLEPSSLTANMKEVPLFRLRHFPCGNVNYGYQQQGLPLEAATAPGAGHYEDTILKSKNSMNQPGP
Chain of FER (P16591 whole entry): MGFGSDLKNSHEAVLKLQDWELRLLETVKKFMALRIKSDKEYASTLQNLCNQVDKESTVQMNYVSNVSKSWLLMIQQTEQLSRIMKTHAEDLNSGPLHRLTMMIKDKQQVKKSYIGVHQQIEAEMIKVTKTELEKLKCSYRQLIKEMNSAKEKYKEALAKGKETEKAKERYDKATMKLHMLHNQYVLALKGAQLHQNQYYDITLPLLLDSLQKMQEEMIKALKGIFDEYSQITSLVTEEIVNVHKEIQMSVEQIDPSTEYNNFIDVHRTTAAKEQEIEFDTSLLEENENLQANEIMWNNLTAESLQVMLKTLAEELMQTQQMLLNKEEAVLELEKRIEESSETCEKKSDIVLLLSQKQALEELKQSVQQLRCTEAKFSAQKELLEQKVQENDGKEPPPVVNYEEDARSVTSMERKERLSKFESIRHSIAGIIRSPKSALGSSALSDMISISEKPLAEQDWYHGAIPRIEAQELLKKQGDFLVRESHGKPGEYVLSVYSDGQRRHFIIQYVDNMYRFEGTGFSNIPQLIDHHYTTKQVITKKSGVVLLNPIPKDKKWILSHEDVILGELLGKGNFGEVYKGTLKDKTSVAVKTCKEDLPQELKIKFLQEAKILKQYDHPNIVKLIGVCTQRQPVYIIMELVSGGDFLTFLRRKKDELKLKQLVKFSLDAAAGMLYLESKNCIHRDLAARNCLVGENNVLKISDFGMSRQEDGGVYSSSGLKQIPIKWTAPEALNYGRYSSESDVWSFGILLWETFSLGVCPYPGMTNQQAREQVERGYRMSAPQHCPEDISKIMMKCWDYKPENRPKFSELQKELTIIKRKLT
Chain of AMPKα1 (Q13131 whole entry): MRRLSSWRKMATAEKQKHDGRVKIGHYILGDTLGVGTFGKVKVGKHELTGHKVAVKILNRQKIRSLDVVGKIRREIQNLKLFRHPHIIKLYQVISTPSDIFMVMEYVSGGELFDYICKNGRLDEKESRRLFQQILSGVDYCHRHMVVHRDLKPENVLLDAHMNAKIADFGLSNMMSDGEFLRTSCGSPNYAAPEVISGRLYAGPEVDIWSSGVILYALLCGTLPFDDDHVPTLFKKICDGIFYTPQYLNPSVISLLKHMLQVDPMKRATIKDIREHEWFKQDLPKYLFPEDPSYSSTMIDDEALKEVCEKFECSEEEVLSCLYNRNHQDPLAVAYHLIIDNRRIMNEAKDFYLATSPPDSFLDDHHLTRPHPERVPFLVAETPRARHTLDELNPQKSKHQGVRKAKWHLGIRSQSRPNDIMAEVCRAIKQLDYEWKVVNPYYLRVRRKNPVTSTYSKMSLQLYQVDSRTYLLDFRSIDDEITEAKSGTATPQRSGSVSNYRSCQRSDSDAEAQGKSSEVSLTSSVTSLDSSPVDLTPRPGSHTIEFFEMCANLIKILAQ
Chain of AMPKα1 (Q9Y478 whole entry partner): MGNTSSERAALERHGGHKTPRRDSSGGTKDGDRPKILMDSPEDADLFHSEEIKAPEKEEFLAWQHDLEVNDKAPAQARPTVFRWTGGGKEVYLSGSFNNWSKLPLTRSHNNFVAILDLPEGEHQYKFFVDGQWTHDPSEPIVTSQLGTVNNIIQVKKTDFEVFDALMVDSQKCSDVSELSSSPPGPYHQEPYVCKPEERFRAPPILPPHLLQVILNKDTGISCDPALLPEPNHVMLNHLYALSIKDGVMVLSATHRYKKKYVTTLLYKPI
Chain of AMPKα1 (P54619 whole entry partner): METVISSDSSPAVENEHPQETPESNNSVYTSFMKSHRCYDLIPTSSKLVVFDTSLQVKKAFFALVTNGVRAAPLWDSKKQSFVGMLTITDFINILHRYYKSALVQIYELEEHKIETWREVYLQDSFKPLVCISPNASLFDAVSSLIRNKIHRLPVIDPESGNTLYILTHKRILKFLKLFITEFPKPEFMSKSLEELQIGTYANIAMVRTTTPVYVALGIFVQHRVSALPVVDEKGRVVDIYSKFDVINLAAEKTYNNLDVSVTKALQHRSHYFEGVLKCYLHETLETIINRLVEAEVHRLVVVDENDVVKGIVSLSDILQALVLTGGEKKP

For `CNC(=O)c1ccccc1Nc1nc(Nc2ccc3c(c2OC)CCC[C@H](N2CCN(CCO)CC2)C3)ncc1Cl` [CEP-37440], the synergy with paclitaxel (H1155 cells [1]) was “strongly synergized”.
For `Cc1ccc(-c2c(C(=O)CF)n(CCCO)c3ncnc(N)c23)cc1` [FMK], the “effect on viability, single agent” value ([2]; 20 μM) was “little effect”.
In the case of `C[C@]1(O)C[C@@H](c2nc(-c3ccc4ccc(-c5ccccc5)nc4c3)c3c(N)nccn32)C1` [OSI-906], the “effect on viability, single agent” value ([2]; 1.5 μM) was “little effect”.
For `CS(=O)(=O)c1cccc(CNc2nc(Nc3ccc4c(c3)CCC(=O)N4)ncc2C(F)(F)F)c1` [PF-573228], the “effect on viability, single agent” value ([2]; 1.5 μM) was “little effect”.
In the case of `CC(=O)O[C@@H]1[C@@H](OC(C)=O)[C@@H](O)[C@H](Oc2c(-c3ccc(O)cc3)oc3cc(O)cc(O)c3c2=O)O[C@H]1C` [SL0101], the “effect on viability, single agent” value ([2]; 20 μM) was “little effect”.
In the case of `Cc1cc(Nc2ncc(Cl)c(Nc3ccccc3S(=O)(=O)C(C)C)n2)c(OC(C)C)cc1C1CCN(CCCN)CC1` [c-ceritinib], the “binding of EML4-ALK” value (EML4-ALK) was “ability to bind” and the ALK inhibition (ALK) was “Activity was confirmed”.
With `Cc1cc(Nc2ncc(Cl)c(Nc3ccccc3S(=O)(=O)C(C)C)n2)c(OC(C)C)cc1C1CCNCC1` [ceritinib, 5-Chloro-N2-(2-isopropoxy-5-methyl-4-(piperidin-4-yl)phenyl)-N4-(2-(isopropylsulfonyl)phenyl)pyrimidine-2,4-diamine] the “effect on ERK phosphorylation” value [3] was “only minor effects”, the “synergy, Bliss model of independence” value (H650 and H1155 cells) was “substantial synergy” and the “synergy (Bliss), 3D ex vivo culture” value [4] was “pronounced synergy”. For the same molecule, the synergy with paclitaxel (H1155 cells [1]) was “pronounced synergy”, the kinase domain bound [5] was “binds to the CTKD” and the “apoptosis, combination” value (H1155 cells [6]; ceritinib combined with paclitaxel) was “significant increase in apoptosis”. The “apoptosis, single drug” value (H1155 cells [6]) was “no effect”, the pIC50 (FER) was 8.30 and the “activity in viability screen” value [7] was “specific ALK-independent activity”. The “competition from the affinity matrix” value (FAK1 and RSK1/2) was “competed away”, the “effect on RSK1/2 S380/S386 autophosphorylation” value [8] was “inhibited” and the “effect on RPS6 S235/236 phosphorylation” value [9] was “inhibited”. The “effect on autophosphorylation of FAK1” value [10] was “reduced”, the clinical plasma concentrations [11] was 1.4 to 2.3 µM and the “combination effect, clonogenic assay” value (H460 cells [12]) was “pronounced combination effects”. The pIC50 ([13]; 72 h, read-out: IC50, inhibition of viability) was 5.70 to 6.00, the viability at 4 µM ([13]; read-out: Emax, viability) was 0% and the pIC50 (AMPKα1) was 5.60. The response to combination [14] was “strong response”, the inhibition (mTOR) was “not significantly inhibited” and the “synergy, CI values” (H460 cells [15]) was “highly synergistic”. The inhibition (ERK1/2) was “not significantly inhibited”, the “effect on AKT phosphorylation” value [16] was “reduced” and the cell cycle effect (NSCLC cells) was “G1 cell cycle arrest”. The “effect on YB1 S102 phosphorylation” value [17] was “inhibited”.
With `c1cc(-c2cnn3cc(-c4ccc(OCCN5CCCCC5)cc4)cnc23)ccn1` [compound C] the synergy with paclitaxel (H1155 cells [1]) was “did not synergize”.
In the case of `CC(=O)O[C@H]1C(=O)[C@@]2(C)[C@H]([C@H](OC(=O)c3ccccc3)[C@]3(O)C[C@H](OC(=O)[C@H](O)[C@@H](NC(=O)c4ccccc4)c4ccccc4)C(C)=C1C3(C)C)[C@]1(OC(C)=O)CO[C@@H]1C[C@@H]2O` [paclitaxel], the “apoptosis, single drug” value (H1155 cells [6]) was “no effect”.
With `CN(C)C(=O)c1cc2cnc(Nc3ccc(N4CCNCC4)cn3)nc2n1C1CCCC1` [ribociclib] the synergy with paclitaxel (H1155 cells [1]) was “did not exhibit synergy”.
